pIC50: −log10 of the molar value. ≈ marks a conversion by molar mass, not a printed value.
How the values were obtained:
[1] = Selectivity index, ratio of IC50 for human HeLa cells to MIC for metronidazole-susceptible Trichomonas vaginalis; type: toxicity; details: read-out: Selectivity Index
[2] = test system: HeLa; assay: Cytotoxicity against human HeLa cells after 24 hrs by MTT assay; type: cell-based
[3] = test system: Sporothrix schenckii; assay: Antifungal activity against Sporothrix schenckii after 48 hrs by broth microdilution method; type: functional
Summary of the method: (§1)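 Broth microdilution per NCCLS guidelines in MOPS-buffered RPMI 1640; starting inoculum 1-5 x 10^3 CFU/mL; plates incubated at 35 °C; MIC recorded after 48 h; fluconazole as reference; experiments repeated three times.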

[4] = test system: Cryptococcus neoformans; assay: Antifungal activity against Cryptococcus neoformans after 48 hrs by broth microdilution method; type: functional; summary of the method: as §1
[5] = test system: Trichophyton mentagrophytes; assay: Antifungal activity against Trichophyton mentagrophytes after 48 hrs by broth microdilution method; type: functional; summary of the method: as §1
[6] = test system: Trichomonas vaginalis; assay: Potency index, ratio of metronidazole MIC to test compound MIC for metronidazole-resistant Trichomonas vaginalis CDC085 ATCC 50143; type: functional
[7] = test system: Nakaseomyces glabratus; assay: Antifungal activity against Candida glabrata ATCC 2001 after 48 hrs by broth microdilution method; type: functional; details: ATCC 2001, 48 h; summary of the method: as §1
[8] = test system: Trichomonas vaginalis; assay: Antitrichomonas activity against metronidazole-resistant Trichomonas vaginalis CDC085 ATCC 50143 assessed as decrease in cell viability after 48 hrs by trypan blue exclusion method; type: functional; details: CDC085 ATCC 50143, 48 h
[9] = test system: Candida albicans; assay: Antifungal activity against Candida albicans ATCC 10231 after 48 hrs by broth microdilution method; type: functional; details: ATCC 10231, 48 h; summary of the method: as §1
[10] = test system: Trichomonas vaginalis; assay: Antitrichomonas activity against metronidazole-susceptible Trichomonas vaginalis assessed as decrease in cell viability after 48 hrs by trypan blue exclusion method; type: functional
[11] = test system: Candida albicans; assay: Antifungal activity against Candida albicans ATCC 66027 after 48 hrs by broth microdilution method; type: functional; details: ATCC 66027, 48 h; summary of the method: as §1
[12] = test system: Candida albicans; assay: Antifungal activity against Candida albicans patient isolate after 48 hrs by broth microdilution method; type: functional; summary of the method: as §1
[13] = test system: Candida albicans; assay: Antifungal activity against Candida albicans ATCC 14053 after 48 hrs by broth microdilution method; type: functional; details: ATCC 14053, 48 h; summary of the method: as §1
[14] = test system: Candida albicans; assay: Antifungal activity against Candida albicans MTCC 183 after 48 hrs by broth microdilution method; type: functional; details: MTCC 183, 48 h; summary of the method: as §1
[15] = Selectivity index, ratio of IC50 for human HeLa cells to MIC for metronidazole-resistant Trichomonas vaginalis CDC085 ATCC 50143; type: toxicity; details: read-out: Selectivity Index
[16] = test system: Candida parapsilosis; assay: Antifungal activity against Candida parapsilosis ATCC 22019 after 48 hrs by broth microdilution method; type: functional; details: Lodderomyces parapsilosis, ATCC 22019, 48 h; summary of the method: as §1

| SMILES | selectivity ratio [1] | pIC50 [2] | MIC [3] [µM] | MIC [4] [µM] | MIC [5] [µM] | Ratio [6] | MIC [7] [µM] | MIC [8] [µM] | MIC [9] [µM] | MIC [10] [µM] | MIC [11] [µM] | MIC [12] [µM] | MIC [13] [µM] | MIC [14] [µM] | selectivity ratio [15] | MIC [16] [µM] |
| --- | --- | --- | --- | --- | --- | --- | --- | --- | --- | --- | --- | --- | --- | --- | --- | --- |
| CN(C)C(=S)SC(=S)N1CCN(C(=S)NC2CCCCC2)CC1 | > 161 | < 2.30 | 128 (≈ 50 µg/mL) | > 128 | 128 (≈ 50 µg/mL) | 1.3 - 11.2 | > 128 | 63.9 (≈ 25 µg/mL) | > 128 | 32 (≈ 12.5 µg/mL) | > 128 | > 128 | > 128 | > 128 | > 79 | 128 (≈ 50 µg/mL) |
| CCN(CC)C(=S)SC(=S)N(C)C | > 94 | < 2.30 | 26.5 (≈ 6.26 µg/mL) | 106 (≈ 25 µg/mL) | 26.5 (≈ 6.26 µg/mL) | 1.5 - 3.8 | > 212 | 106 (≈ 25 µg/mL) | > 212 | 53 (≈ 12.5 µg/mL) | 53 (≈ 12.5 µg/mL) | 53 (≈ 12.5 µg/mL) | > 212 | 106 (≈ 25 µg/mL) | > 47 | 26.5 (≈ 6.26 µg/mL) |
| CN(C)C(=S)SC(=S)N1CCCCC1 | > 200 | < 2.30 | 101 (≈ 25 µg/mL) | 202 (≈ 50.1 µg/mL) | 101 (≈ 25 µg/mL) | 1.5 - 3.8 | 50.4 (≈ 12.5 µg/mL) | 101 (≈ 25 µg/mL) | 50.4 (≈ 12.5 µg/mL) | 25.2 (≈ 6.26 µg/mL) | 50.4 (≈ 12.5 µg/mL) | 101 (≈ 25 µg/mL) | 25.2 (≈ 6.26 µg/mL) | 50.4 (≈ 12.5 µg/mL) | > 50 | 101 (≈ 25 µg/mL) |
| CCOC(=O)N1CCN(C(=S)SC(=S)N(C)C)CC1 | 6 | 3.28 | 77.9 (≈ 25 µg/mL) | 156 (≈ 50.1 µg/mL) | 77.9 (≈ 25 µg/mL) | 1.3 - 9.5 | 156 (≈ 50.1 µg/mL) | 156 (≈ 50.1 µg/mL) | > 156 | 77.9 (≈ 25 µg/mL) | 38.9 (≈ 12.5 µg/mL) | 156 (≈ 50.1 µg/mL) | 156 (≈ 50.1 µg/mL) | 156 (≈ 50.1 µg/mL) | 3 | 156 (≈ 50.1 µg/mL) |
| CN(C)C(=S)SC(=S)N1CCN(C(=S)NCc2ccccc2)CC1 | > 40 | < 2.30 | 125 (≈ 50 µg/mL) | > 125 | 125 (≈ 50 µg/mL) | 1.3 - 11.2 | > 125 | 251 (≈ 99.9 µg/mL) | > 125 | 125 (≈ 50 µg/mL) | > 125 | > 125 | > 125 | > 125 | > 20 | > 125 |
| COc1ccccc1N1CCN(C(=S)SC(=S)N(C)C)CC1 | 15 | 2.36 | 140 (≈ 49.9 µg/mL) | > 140 | 140 (≈ 49.9 µg/mL) | 1.3 - 9.5 | > 140 | 702 (≈ 250 µg/mL) | > 140 | 281 (≈ 99.9 µg/mL) | 70.2 (≈ 25 µg/mL) | > 140 | > 140 | 140 (≈ 49.9 µg/mL) | 6 | 70.2 (≈ 25 µg/mL) |
| CN(C)C(=S)SC(=S)N1CCCCCC1 | > 52 | < 2.30 | 23.9 (≈ 6.26 µg/mL) | 47.7 (≈ 12.5 µg/mL) | 23.9 (≈ 6.26 µg/mL) | 1.5 - 3.8 | 11.9 (≈ 3.12 µg/mL) | 191 (≈ 50.1 µg/mL) | 23.9 (≈ 6.26 µg/mL) | 95.4 (≈ 25 µg/mL) | 23.9 (≈ 6.26 µg/mL) | 23.9 (≈ 6.26 µg/mL) | 11.9 (≈ 3.12 µg/mL) | 47.7 (≈ 12.5 µg/mL) | > 26 | 23.9 (≈ 6.26 µg/mL) |
| CN(C)C(=S)SC(=S)N1CCN(C(=S)NCCc2ccccc2)CC1 | > 83 | < 2.30 | > 121 | > 121 | > 121 | 1.3 - 11.2 | > 121 | 242 (≈ 99.9 µg/mL) | > 121 | 60.5 (≈ 25 µg/mL) | > 121 | > 121 | > 121 | > 121 | > 20 | > 121 |
| CN(C)C(=S)SC(=S)N1CCN(C(=O)NC2CCCCC2)CC1 | > 37 | < 2.30 | 133 (≈ 49.9 µg/mL) | > 133 | 133 (≈ 49.9 µg/mL) | 1.3 - 11.2 | > 133 | 267 (≈ 99.9 µg/mL) | > 133 | 133 (≈ 49.9 µg/mL) | > 133 | > 133 | > 133 | > 133 | > 18 | 133 (≈ 49.9 µg/mL) |

— ChEMBL document CHEMBL4138228, “Substituted carbamothioic amine-1-carbothioic thioanhydrides as novel trichomonicidal fungicides: Design, synthesis, and biology” (Eur J Med Chem, 2018)
